Only some compounds are listed: those with a hit (about 2.9% of all), similar ones and a draw of the others.
Efflux pump mplx = blocks antifungal efflux pumps in multiplex yeast assay; S. cerevisiae Candida pump triplex, Nile Red efflux; hit rate 0.44% among 330,000; AID 485275; inhibition, % at 10 µM;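 active = plate passing quality check with inhibition over a set limit, or well fluorescence over plate mean plus 4 SD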;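 also: Nile Red retained in pooled yeast measured as flow cytometry median fluorescence; higher means more Nile Red kept so more efflux inhibition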
MC4R barr agon = human MC4R agonism via beta-arrestin; P32245; U2OS MC4R beta-arrestin complementation, luminescence; percent of melanotan II response, DMSO zero; activation, % at 8.9 µM; hit rate 0.98% among 360,000;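 active = activation above a per-plate cutoff, the mean activation of sample wells on that plate plus 3 SD, cut at about 8% in these data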
Target sequence (P32245 whole entry, looked up): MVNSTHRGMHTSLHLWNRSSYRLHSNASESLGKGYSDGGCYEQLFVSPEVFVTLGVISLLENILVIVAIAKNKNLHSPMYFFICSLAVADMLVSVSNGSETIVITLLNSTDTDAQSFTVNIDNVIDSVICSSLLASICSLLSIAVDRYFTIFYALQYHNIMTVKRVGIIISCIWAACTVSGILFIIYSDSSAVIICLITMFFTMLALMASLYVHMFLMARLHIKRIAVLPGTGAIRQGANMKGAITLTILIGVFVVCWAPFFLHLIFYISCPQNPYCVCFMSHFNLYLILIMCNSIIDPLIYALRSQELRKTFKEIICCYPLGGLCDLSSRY
GalR3 antagonist = blocks the human galanin receptor 3 | AID 651719 | inhibition, % at 3 µM | HEK293 GalR3-CNG cAMP membrane potential fluorescence; galR3 body fused to GalR1 C-terminus | hit rate 0.44% among 360,000;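 active = inhibition above the screen-wide average plus 3 SD, cut at about 13% in these data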;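 also: forskolin and galanin both at EC90 stimulate the cells; cAMP rise reported by CNG channel membrane potential dye signal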
Target sequence (O60755 1-299 limits assumed): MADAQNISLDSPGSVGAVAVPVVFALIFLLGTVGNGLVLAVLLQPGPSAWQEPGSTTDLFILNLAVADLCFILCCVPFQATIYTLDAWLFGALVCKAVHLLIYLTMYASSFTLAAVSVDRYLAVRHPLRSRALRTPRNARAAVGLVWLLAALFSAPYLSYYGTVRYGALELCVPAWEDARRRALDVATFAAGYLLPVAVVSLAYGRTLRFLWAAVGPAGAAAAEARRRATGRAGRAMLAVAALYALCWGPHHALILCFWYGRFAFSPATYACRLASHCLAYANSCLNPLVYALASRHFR
Calb FLC = C. albicans growth modulation with fluconazole. C. albicans CaCi-2 (fluconazole-resistant clinical isolate) + fluconazole, Alamar Blue growth, 48 h. growth inhibition, % (no concentration beside the values). AID 1979. hit rate 0.57% among 300,000;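 active = growth inhibition above about 58% in most replicates, limit read from the data, passing the limit was not always enough; inconclusive = exactly half the replicates above a set limit; inactive = most replicates below a set limit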;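 also: all wells also contain fluconazole at 8 µg/ml as a sub-toxic cotreatment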
TAG inh = reduces triacylglycerol accumulation in H9c2 cells. Nile Red lipid (TAG) fluorescence; cells loaded with 200 µM oleic acid. inhibition, % at 12.5 µM. hit rate 0.66% among 230,000;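 active = pattern-corrected inhibition of lipid staining of at least 50% with the nuclear-stain viability signal not falling by more than 50%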
MC4R antagonist = antagonists of human melanocortin 4 receptor (MC4R) | P32245 | MC4R-expressing cells, MTII-stimulated cAMP, LANCE TR-FRET | inhibition, % at 6.5 µM | hit rate 0.48% among 360,000 | AID 540295;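 active = inhibition above its plate's cutoff, the mean of tested wells on that plate plus 3 SD, cut at about 29% in these data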
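Material – human MC4R-expressing U2OS cells · Repeats – no replicates · Detection – TR-FRET with Eu-cAMP and labeled anti-cAMP, 671 nm · Times – compound 30 min, challenge 1 h, detection 1 h · Compound – single nominal compound dose of 6.5 µM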
cAMP nonselect = counter-screen for MC4R antagonists: nonselective cAMP signaling inhibitors; shares compounds with MC4R antagonist; parental U2OS, forskolin cAMP, LANCE TR-FRET; inhibition, % at 6.5 µM; hit rate 26% among 1,600;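 active = mean inhibition over triplicates above the low-control well mean plus 3 SD, set per campaign, cut at about 13% in these data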;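 also: signal is single emission at 671 nm which falls as cellular cAMP rises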
MC4R cAMP antag = human MC4R cAMP antagonism confirmation. shares compounds with MC4R antagonist. MC4R-expressing cells, MTII-stimulated cAMP, TR-FRET. inhibition, % at 6.5 µM. hit rate 27% among 1,600; in the data active = inhibition above about 29%
Large screens that a line does not name were inactive (follow-up assays come after a bar, where shown).

Cc1onc(-c2ccccc2)c1C(=O)NCC1CCN(C(=O)C(=O)c2cccs2)CC1	none (no result: Efflux pump mplx, MC4R barr agon, Calb FLC, TAG inh, MC4R antagonist)
Cc1cc(C)cc(C(=O)NCC(=O)OCC(=O)NCc2ccco2)c1	MC4R antagonist 38.5 | cAMP nonselect inactive | MC4R cAMP antag inactive
Cc1ccc(Cl)cc1NC(=O)Nc1cccs1	Calb FLC inconclusive, MC4R antagonist 30 | cAMP nonselect inactive | MC4R cAMP antag inactive
CCOC(=O)CCC(=O)Nc1ccc(S(=O)(=O)N2CCc3ccccc32)cc1	MC4R antagonist 32 (no result: TAG inh) | cAMP nonselect inactive | MC4R cAMP antag inactive
COC(=O)C(Cc1ccc(O)cc1)NC(=O)C1CCN(S(=O)(=O)c2ccc(C)cc2)CC1 (stereo not given)	MC4R antagonist 29.8 (no result: TAG inh) | cAMP nonselect 17.7 | MC4R cAMP antag 31.3
O=C(CCC1CCCN(Cc2ccc3c(c2)OCCO3)C1)NCc1ccccc1F (stereo not given)	MC4R antagonist 29 | cAMP nonselect inactive | MC4R cAMP antag inactive
O=C(C(=O)N1CCN(c2ccc(F)cc2)CC1)c1c[nH]c2ccccc12	none
C=CCSc1nc2ccccc2c(=O)n1C1CCOC(C)(C)C1 (stereo not given)	MC4R antagonist 34 | cAMP nonselect inactive | MC4R cAMP antag inactive
CC1(C)CC(N2CCOCC2)=CC(=[N+]2CCOCC2)C1	none
CCOC(=O)c1cccc(NC(=O)/C=C/c2cccc([N+](=O)[O-])c2)c1	none (no result: TAG inh)
COc1ccc(Cc2c(-c3ccc(F)cc3)nc3c(C)cc(Br)cn23)c(C)c1	none (no result: Efflux pump mplx, MC4R barr agon, Calb FLC, TAG inh, MC4R antagonist)
CC(c1ccco1)N(C(=O)c1ccccc1NS(=O)(=O)c1cccc([N+](=O)[O-])c1)c1ccccn1 (stereo not given)	MC4R antagonist 30 (no result: GalR3 antagonist) | cAMP nonselect inactive | MC4R cAMP antag inactive
Cc1ccccc1C(=O)Nc1ccccc1N1CCCCC1	MC4R antagonist 35 (no result: TAG inh) | cAMP nonselect inactive | MC4R cAMP antag inactive
COC(=O)C(Cc1ccccc1)NC(=O)CC(C)CC(=O)Nc1ccc(OC)cc1OC (stereo not given)	MC4R antagonist 35 | cAMP nonselect inactive | MC4R cAMP antag inactive
O=C(Nc1cccc(C(=O)N2CCN(c3ccc(F)cc3)CC2)c1)c1ccccc1	none (no result: TAG inh)
Cc1cn([C@H]2C[C@H](O)[C@@H](/C=C/C(=O)N3CCN(Cc4ccc(F)cc4)CC3)O2)c(=O)[nH]c1=O	none (no result: Efflux pump mplx, MC4R barr agon, Calb FLC, TAG inh, MC4R antagonist)
O=C(O)c1cc(-c2ccc(Cl)s2)nc2ccccc12	MC4R antagonist 34 | cAMP nonselect inactive | MC4R cAMP antag inactive
COc1ccc(-c2ccc(C(=O)NCc3ccc(C(F)(F)F)cc3)c3occc23)c(C)c1	none (no result: Efflux pump mplx, Calb FLC)
CC(C)Cc1ccc(C(C)CC2=CCC(CN(C)C)C2=O)cc1 (stereo not given)	MC4R antagonist 39 (no result: Efflux pump mplx, Calb FLC) | cAMP nonselect inactive | MC4R cAMP antag 46
CCC(c1nnnn1-c1c(C)cccc1C)N1CCN(c2ccccn2)CC1 (stereo not given)	none (no result: Efflux pump mplx, MC4R barr agon, Calb FLC, TAG inh, MC4R antagonist)
COC(=O)C1=C(C)N(C)C(=NCc2cccc(C(F)(F)F)c2)NC1c1cccc(F)c1 (stereo not given)	none (no result: Efflux pump mplx, MC4R barr agon, Calb FLC, TAG inh, MC4R antagonist)
O=C(OCc1ccccc1)N1Cc2ccnnc2CC1c1ccccc1-c1ccc(C(F)(F)F)cc1 (stereo not given)	none (no result: Efflux pump mplx, MC4R barr agon, Calb FLC, TAG inh, MC4R antagonist)
NS(=O)(=O)c1ccc(CCNC(=O)CSc2nc3c(sc(=S)n3-c3ccccc3)c(=O)[nH]2)cc1	none (no result: Efflux pump mplx, Calb FLC)
CCc1ccc(OCC(=O)NC(NC(=S)Nc2ccccc2OC)C(Cl)(Cl)Cl)cc1 (stereo not given)	MC4R antagonist 38 (no result: TAG inh) | cAMP nonselect inactive | MC4R cAMP antag inactive
COc1ccc(/C=N/NC(=O)CCn2c3ccccc3c3ccccc32)cc1OC	MC4R antagonist 29 (no result: TAG inh) | cAMP nonselect inactive | MC4R cAMP antag inactive
O=c1c2c(-c3cccs3)csc2ncn1-c1ccccc1	none
Cc1cc(N2CCNC[C@@H]2C)ccc1N1C[C@@H](C)O[C@@H](C)C1	none (no result: Efflux pump mplx, MC4R barr agon, Calb FLC, TAG inh, MC4R antagonist)
O=C(O)CC12CC3CC(C1)CC(n1ncc(NCc4ccccc4)c(Cl)c1=O)(C3)C2	none
O=C(c1c(F)c(F)c(F)c(F)c1F)N1CCc2ccccc21	MC4R antagonist 33 | cAMP nonselect 17 | MC4R cAMP antag inactive
COc1ccc([N+](=O)[O-])c(S(=O)(=O)c2ccccc2)n1	MC4R antagonist 29 | cAMP nonselect 29 | MC4R cAMP antag inactive
COc1ccc(NC(=O)C2(C)Cc3c(-c4ccc(N(C)C)cc4)ccnc3O2)cc1 (stereo not given)	none (no result: Efflux pump mplx, Calb FLC)
O=C(CN(Cc1ccco1)Cc1ccco1)Nc1cc(S(=O)(=O)N2CCCCC2)ccc1Cl	MC4R antagonist 29.1 (no result: Calb FLC) | cAMP nonselect inactive | MC4R cAMP antag inactive
O=C(CNC(=O)c1ccc(Cl)cc1Cl)OCc1nc2ccccc2s1	MC4R antagonist 29 (no result: TAG inh) | cAMP nonselect 14 | MC4R cAMP antag inactive
COc1cc(C2NCC(c3ccc(Cl)cc3Cl)c3c2[nH]c2ccccc32)cc(OC)c1OC (stereo not given)	MC4R antagonist 36 (no result: TAG inh) | cAMP nonselect inactive | MC4R cAMP antag inactive
COc1ccccc1CN(C)C(=O)C(NC(=O)Cc1cccc2ccccc12)C(C)C (stereo not given)	MC4R antagonist 36.3 (no result: TAG inh) | cAMP nonselect inactive | MC4R cAMP antag inactive
CCOC(=O)c1c(C)[nH]c(C)c1C(=O)COC(=O)c1cc(OC)c(OC)cc1OC	MC4R antagonist 32 | cAMP nonselect inactive | MC4R cAMP antag inactive
COC(=O)C1=C(C)N(Cc2ccccc2C(F)(F)F)C(=NCc2cc(OC)c(OC)c(OC)c2)NC1c1ccccc1 (stereo not given)	none (no result: Efflux pump mplx, MC4R barr agon, Calb FLC, TAG inh, MC4R antagonist)
COc1cccc(C(=O)OCC(=O)Nc2sc3c(c2C(N)=O)CCC3)c1O	none (no result: Calb FLC)
O=C(Nc1nc(-c2ccccc2)cs1)c1cccc([N+](=O)[O-])c1	none (no result: TAG inh)
O=C(CCNC(=O)c1ccc([N+](=O)[O-])cc1)Nc1ccc(F)c(F)c1F	MC4R antagonist 32 (no result: TAG inh) | cAMP nonselect inactive | MC4R cAMP antag inactive
O=C(Nc1cccc(Cl)c1)Nc1nnc([C@H]2C[C@H](O)[C@@H](CO)O2)s1	none (no result: Efflux pump mplx, Calb FLC)
Cc1noc(C)c1CN1C(=O)c2cccc([N+](=O)[O-])c2C1=O	MC4R antagonist 30 (no result: TAG inh) | cAMP nonselect inactive | MC4R cAMP antag inactive
CCOC(=O)CC(NC(=O)Cn1nnc(-c2ccccc2F)n1)c1ccc(OC)cc1 (stereo not given)	MC4R antagonist 29.7 | cAMP nonselect inactive | MC4R cAMP antag inactive
CCC1CCCCN1C(=S)NN=C(C)c1ccccn1 (stereo not given)	none (no result: Efflux pump mplx, MC4R barr agon, Calb FLC, TAG inh, MC4R antagonist)
Cc1sc2nc(CN(C(=O)c3cccs3)C3CCCC3)[nH]c(=O)c2c1C	none
O=C(O)c1cnn(-c2nc(-c3ccc(Cl)c(Cl)c3)cs2)c1C(F)(F)F	MC4R antagonist 52 (no result: TAG inh) | cAMP nonselect inactive | MC4R cAMP antag inactive
CSCCC(NC(=O)c1ccc([N+](=O)[O-])cc1Cl)C(=O)OC1CCCCC1=O (stereo not given)	MC4R antagonist 30.9 | cAMP nonselect 14.4 | MC4R cAMP antag 39.0
